ChEMBL document CHEMBL1140918, “Candidate selection and preclinical evaluation of N-tert-butyl isoquine (GSK369796), an affordable and effective 4-aminoquinoline antimalarial for the 21st century” (J Med Chem, 2009)
Calls of active or inactive are those of the source. The calls are words filed in the database; no cut-off is given here.

Legend:
Plasmodium yoelii [1] = assay: Antimalarial activity as reduced parasitaemia against Plasmodium yoelii 17X infected CD1 mice (Mus musculus) after 4 days; type: functional; settings: 96 h
Plasmodium yoelii [2] = assay: Antimalarial activity as ED100 in peripheral blood against Plasmodium yoelii 17X infected CD1 mice (Mus musculus) after 4 days; type: functional
Heme [3] = assay: Binding affinity to heme in DMSO assessed as equilibrium constant by UV-visible spectrophotometry; design: scale not given here
Procedure, shortened: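 Haem titrations were run in buffered 40% DMSO so that haem stays monomeric and aggregation and μ-oxo dimer formation are minimised. Binding data were fitted mathematically to two alternative binding-process models to pick the best fit.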

Heme [4] = assay: Binding affinity to heme in 20 mM SDS surfactant assessed as equilibrium constant by UV-visible spectrophotometry
Heme [5] = assay: Binding affinity to heme in 50 mM SDS surfactant assessed as equilibrium constant by UV-visible spectrophotometry
Heme [6] = assay: Binding affinity to heme in […] CTAB surfactant assessed as equilibrium constant by UV-visible spectrophotometry
Heme [7] = assay: Binding affinity to heme in 5 mM CTAB surfactant assessed as equilibrium constant by UV-visible spectrophotometry
Heme [8] = assay: Binding affinity to heme in 20 mM CTAB surfactant assessed as equilibrium constant by UV-visible spectrophotometry
Heme [9] = assay: Binding affinity to heme in 1.2 mM TX-100 surfactant assessed as equilibrium constant by UV-visible spectrophotometry
Rhesus monkey = assay: Toxicity in monkey assessed as increase in QTc interval; type: organism-based, Macaca mulatta; settings: in vivo
Procedure, shortened: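 Repeat-dose toxicity studies in monkeys, with QTc intervals and ECG rhythm monitored.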

[10] = molecular target: Voltage-gated inwardly rectifying potassium channel KCNH2 (Homo sapiens, UniProt Q12809); assay: Inhibition of human cloned ERG
Cytochrome P450 3A4 [11] = molecular target: T1, Cytochrome P450 3A4 (Homo sapiens, UniProt P08684); assay: Inhibition of human recombinant CYP3A4 using phenyl-piperazinyl-methyl-benzyl-resofurin as substrate; type: ADME
Procedure, shortened: (§1)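 Concentration-dependent inhibition of major human cytochrome P450 isozymes (recombinant enzymes) was tested using fluorescent probe substrates. Mean IC50 values were reported.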

Mus musculus = organism: Mus musculus; assay: Protein binding in mouse; type: ADME, organism-based; settings: in vivo
Procedure, shortened: (§2)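 Protein binding and blood-cell association were assessed in vitro in plasma or whole blood from preclinical species and humans.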

Plasmodium yoelii [12] = assay: Antimalarial activity as reduced parasitaemia at day 4 against Plasmodium yoelii 17X infected CD1 mice (Mus musculus) at 40 mg/kg; type: functional, organism-based; design: dose 40 mg/kg
Procedure, shortened: (§3)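 Standard Peters 4-day test in female age-matched CD1 mice, randomised into groups of 5. Mice were infected iv on day 0 with 6.4 × 10^6 or 10.0 × 10^6 parasites (P. berghei or P. yoelii) from infected donors. Peripheral-blood parasitaemia was read by flow cytometry at day 4 and compared with vehicle-treated groups. Doses ranged up to 40 mg/kg.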

Homo sapiens = organism: Homo sapiens; assay: Protein binding in human; type: ADME, organism-based; settings: in vivo; procedure, shortened: as §2
[13] = Clearance in iv and orally dosed dog blood; type: ADME, organism-based, Canis lupus familiaris; settings: whole blood
Procedure, shortened: (§4)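 Single intravenous and oral doses were given to the mouse, rat, dog and/or monkey. Drug was measured in blood to derive blood clearance, elimination half-life and % oral bioavailability.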

Cytochrome P450 2D6 = Cytochrome P450 2D6 (Homo sapiens, UniProt P10635); assay: Inhibition of human recombinant CYP2D6; type: ADME; procedure, shortened: as §1
Cytochrome P450 2C19 = Cytochrome P450 2C19 (Homo sapiens, UniProt P33261); assay: Inhibition of human recombinant CYP2C19; type: ADME; procedure, shortened: as §1
Cytochrome P450 2C8 = molecular target: T2, Cytochrome P450 2C8 (Homo sapiens, UniProt P10632); assay: Inhibition of human recombinant CYP2C8; type: ADME; procedure, shortened: as §1
T2 sequence (P10632 whole entry): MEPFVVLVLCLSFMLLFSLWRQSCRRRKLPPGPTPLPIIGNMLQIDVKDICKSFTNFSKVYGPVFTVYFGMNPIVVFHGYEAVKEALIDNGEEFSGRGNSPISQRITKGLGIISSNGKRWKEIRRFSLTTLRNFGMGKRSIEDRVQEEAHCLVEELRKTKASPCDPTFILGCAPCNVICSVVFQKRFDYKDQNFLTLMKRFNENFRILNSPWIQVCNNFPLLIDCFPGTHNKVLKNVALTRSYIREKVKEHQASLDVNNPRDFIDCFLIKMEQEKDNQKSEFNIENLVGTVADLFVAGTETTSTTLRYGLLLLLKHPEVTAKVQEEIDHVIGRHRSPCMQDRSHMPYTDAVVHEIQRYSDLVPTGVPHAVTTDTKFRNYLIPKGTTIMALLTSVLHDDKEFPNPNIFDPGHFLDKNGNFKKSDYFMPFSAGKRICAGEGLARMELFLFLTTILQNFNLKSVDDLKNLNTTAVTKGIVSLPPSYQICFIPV

Cytochrome P450 2C9 = Cytochrome P450 2C9 (Homo sapiens, UniProt P11712); assay: Inhibition of human recombinant CYP2C9; type: ADME; procedure, shortened: as §1
Cytochrome P450 1A2 = molecular target: T3, Cytochrome P450 1A2 (Homo sapiens, UniProt P05177); assay: Inhibition of human recombinant CYP1A2; type: ADME; procedure, shortened: as §1
T3 sequence (P05177 whole entry): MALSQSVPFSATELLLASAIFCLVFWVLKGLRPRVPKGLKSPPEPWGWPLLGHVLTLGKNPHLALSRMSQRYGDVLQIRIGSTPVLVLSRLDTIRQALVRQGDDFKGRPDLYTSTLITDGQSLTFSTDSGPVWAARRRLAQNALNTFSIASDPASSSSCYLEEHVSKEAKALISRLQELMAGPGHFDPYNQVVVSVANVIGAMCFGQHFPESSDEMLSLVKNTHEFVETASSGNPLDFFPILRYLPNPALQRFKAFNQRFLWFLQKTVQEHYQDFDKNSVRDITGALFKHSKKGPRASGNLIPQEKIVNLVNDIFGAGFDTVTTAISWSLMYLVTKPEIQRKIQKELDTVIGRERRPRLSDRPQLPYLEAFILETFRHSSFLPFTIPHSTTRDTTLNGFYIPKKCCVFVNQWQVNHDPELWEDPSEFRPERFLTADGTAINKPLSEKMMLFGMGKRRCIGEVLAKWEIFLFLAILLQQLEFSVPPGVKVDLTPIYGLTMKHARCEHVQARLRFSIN

Cytochrome P450 3A4 [14] = molecular target: T1, Cytochrome P450 3A4; assay: Inhibition of human recombinant CYP3A4 using […] as substrate; type: ADME
Plasmodium falciparum [15] = assay: Antimalarial activity against chloroquine-sensitive Plasmodium falciparum 3D7 in human erythrocytes after 48 hrs by [3H]hypoxanthine uptake; type: functional, organism-based
Procedure, shortened: (§5)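 P. falciparum grown in human erythrocytes in RPMI 1640 with 25 mM HEPES, 32 mM NaHCO3 and 10% human serum, gassed 3% O2/4% CO2/93% N2. Assay at 2% parasitemia, 0.5% hematocrit, drug stocks in DMSO diluted in medium, in triplicate. After 24 h at 37 °C, [3H]-hypoxanthine added and incubation continued 24 h. Scintillation counting; IC50 by probit interpolation of log dose-response, three independent experiments.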

Plasmodium falciparum [16] = assay: Antimalarial activity against chloroquine-sensitive Plasmodium falciparum HB3 in human erythrocytes after 48 hrs by [3H]hypoxanthine uptake; type: functional, organism-based; procedure, shortened: as §5
Plasmodium falciparum [17] = assay: Antimalarial activity against chloroquine-resistant Plasmodium falciparum K1 in human erythrocytes after 48 hrs by [3H]hypoxanthine uptake; type: functional, organism-based; procedure, shortened: as §5
Plasmodium berghei = assay: Antimalarial activity as reduced parasitaemia against Plasmodium berghei ANKA infected CD1 mice (Mus musculus) after 4 days; type: functional; settings: 96 h; procedure, shortened: as §3
[18] = Clearance in iv and orally dosed monkey blood; type: ADME, organism-based, Macaca mulatta; settings: rhesus monkey, whole blood; procedure, shortened: as §4
[19] = Oral bioavailability in monkey; type: ADME, organism-based, Macaca mulatta; settings: rhesus monkey, in vivo; procedure, shortened: as §4
[20] = Oral bioavailability in mouse; type: ADME, organism-based; settings: in vivo; procedure, shortened: as §4
[21] = Clearance in iv and orally dosed rat blood; type: ADME, organism-based; settings: whole blood; procedure, shortened: as §4
[22] = Elimination half life in orally dosed mouse; type: ADME, organism-based; settings: in vivo, po, read-out: beta t1/2 (converted); procedure, shortened: as §4
[23] = Ratio of drug level in blood to plasma in human; type: ADME, cell-free; settings: read-out: BPR
Procedure, shortened: (§6)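 Red blood cell association measured in vitro in whole blood from the species named, alongside plasma protein binding. Read-out is the ratio of drug concentration in whole blood to that in plasma.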

Plasmodium yoelii [24] = assay: Antimalarial activity as ED100 in peripheral blood at day 23 against Plasmodium yoelii 17X infected CD1 mice (Mus musculus); type: functional
[25] = Clearance in iv and orally dosed mouse blood; type: ADME, organism-based; settings: whole blood; procedure, shortened: as §4
[26] = Oral bioavailability in rat; type: ADME, organism-based; settings: in vivo; procedure, shortened: as §4
[27] = Oral bioavailability in dog; type: ADME, organism-based, Canis lupus familiaris; settings: in vivo; procedure, shortened: as §4
[28] = Elimination half life in orally dosed monkey; type: ADME, organism-based, Macaca mulatta; settings: rhesus monkey, in vivo, po; read-out: beta t1/2 (converted); procedure, shortened: as §4
[29] = Ratio of drug level in blood to plasma in dog; type: ADME, cell-free, Canis lupus familiaris; settings: read-out: BPR; procedure, shortened: as §6

T1 sequence (P08684 whole entry): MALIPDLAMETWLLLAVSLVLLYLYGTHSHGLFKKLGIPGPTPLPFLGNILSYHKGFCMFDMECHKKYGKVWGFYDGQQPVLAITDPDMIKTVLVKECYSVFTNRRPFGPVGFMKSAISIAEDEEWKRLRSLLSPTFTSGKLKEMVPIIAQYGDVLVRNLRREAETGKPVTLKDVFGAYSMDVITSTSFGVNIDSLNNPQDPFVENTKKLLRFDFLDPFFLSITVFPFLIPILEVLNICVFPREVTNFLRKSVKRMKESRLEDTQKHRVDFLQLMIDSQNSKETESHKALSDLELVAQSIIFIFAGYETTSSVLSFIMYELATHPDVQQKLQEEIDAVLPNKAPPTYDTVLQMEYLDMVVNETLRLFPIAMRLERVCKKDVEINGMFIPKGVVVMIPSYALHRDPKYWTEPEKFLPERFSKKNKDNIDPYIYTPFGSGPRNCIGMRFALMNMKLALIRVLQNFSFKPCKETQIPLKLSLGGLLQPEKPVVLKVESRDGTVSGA
Voltage-gated inwardly rectifying potassium channel KCNH2, sequence (Q12809 whole entry): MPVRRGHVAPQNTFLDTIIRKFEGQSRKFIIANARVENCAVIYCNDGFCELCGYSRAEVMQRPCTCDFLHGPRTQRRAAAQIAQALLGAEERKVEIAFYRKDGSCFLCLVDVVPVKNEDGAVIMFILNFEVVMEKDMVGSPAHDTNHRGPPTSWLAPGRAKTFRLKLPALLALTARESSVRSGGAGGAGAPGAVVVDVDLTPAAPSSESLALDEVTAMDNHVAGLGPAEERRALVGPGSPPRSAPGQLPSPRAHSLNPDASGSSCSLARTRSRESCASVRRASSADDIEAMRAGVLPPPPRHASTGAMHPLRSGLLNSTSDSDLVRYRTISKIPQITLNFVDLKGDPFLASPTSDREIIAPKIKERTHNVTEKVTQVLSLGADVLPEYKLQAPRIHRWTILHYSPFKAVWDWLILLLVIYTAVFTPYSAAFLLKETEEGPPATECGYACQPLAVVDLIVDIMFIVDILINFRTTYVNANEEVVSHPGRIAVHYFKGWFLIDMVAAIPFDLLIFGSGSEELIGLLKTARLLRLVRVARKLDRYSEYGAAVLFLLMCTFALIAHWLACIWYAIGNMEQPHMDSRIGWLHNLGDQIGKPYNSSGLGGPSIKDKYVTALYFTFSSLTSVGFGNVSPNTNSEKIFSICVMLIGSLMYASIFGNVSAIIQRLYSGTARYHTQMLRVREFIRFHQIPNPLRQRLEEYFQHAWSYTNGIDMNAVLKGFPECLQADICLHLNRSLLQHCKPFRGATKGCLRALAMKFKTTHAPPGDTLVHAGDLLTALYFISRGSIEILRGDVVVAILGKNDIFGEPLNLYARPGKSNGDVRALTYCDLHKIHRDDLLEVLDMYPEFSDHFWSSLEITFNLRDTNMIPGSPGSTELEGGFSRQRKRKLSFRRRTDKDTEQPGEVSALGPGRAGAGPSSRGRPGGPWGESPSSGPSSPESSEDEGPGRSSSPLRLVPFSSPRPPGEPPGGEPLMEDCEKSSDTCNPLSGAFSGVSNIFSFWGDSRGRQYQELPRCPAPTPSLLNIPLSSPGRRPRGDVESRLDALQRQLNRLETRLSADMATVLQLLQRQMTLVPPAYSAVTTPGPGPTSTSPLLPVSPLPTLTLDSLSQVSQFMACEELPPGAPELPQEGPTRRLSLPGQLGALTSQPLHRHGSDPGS
Cytochrome P450 2C19, sequence (P33261 whole entry): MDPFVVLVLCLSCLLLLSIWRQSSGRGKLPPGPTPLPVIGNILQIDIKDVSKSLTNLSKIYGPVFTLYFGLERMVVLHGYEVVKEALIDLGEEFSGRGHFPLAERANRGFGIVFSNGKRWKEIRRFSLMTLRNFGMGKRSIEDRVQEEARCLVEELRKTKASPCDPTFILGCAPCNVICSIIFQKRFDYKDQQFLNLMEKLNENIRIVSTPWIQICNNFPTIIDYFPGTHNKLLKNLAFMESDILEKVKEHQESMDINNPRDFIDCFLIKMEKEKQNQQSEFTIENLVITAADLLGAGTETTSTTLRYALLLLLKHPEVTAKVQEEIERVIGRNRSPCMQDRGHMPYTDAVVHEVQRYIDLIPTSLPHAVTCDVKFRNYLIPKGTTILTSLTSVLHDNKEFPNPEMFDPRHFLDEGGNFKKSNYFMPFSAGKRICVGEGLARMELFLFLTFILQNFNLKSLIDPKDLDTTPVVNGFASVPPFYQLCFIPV
Cytochrome P450 2C9, sequence (P11712 whole entry): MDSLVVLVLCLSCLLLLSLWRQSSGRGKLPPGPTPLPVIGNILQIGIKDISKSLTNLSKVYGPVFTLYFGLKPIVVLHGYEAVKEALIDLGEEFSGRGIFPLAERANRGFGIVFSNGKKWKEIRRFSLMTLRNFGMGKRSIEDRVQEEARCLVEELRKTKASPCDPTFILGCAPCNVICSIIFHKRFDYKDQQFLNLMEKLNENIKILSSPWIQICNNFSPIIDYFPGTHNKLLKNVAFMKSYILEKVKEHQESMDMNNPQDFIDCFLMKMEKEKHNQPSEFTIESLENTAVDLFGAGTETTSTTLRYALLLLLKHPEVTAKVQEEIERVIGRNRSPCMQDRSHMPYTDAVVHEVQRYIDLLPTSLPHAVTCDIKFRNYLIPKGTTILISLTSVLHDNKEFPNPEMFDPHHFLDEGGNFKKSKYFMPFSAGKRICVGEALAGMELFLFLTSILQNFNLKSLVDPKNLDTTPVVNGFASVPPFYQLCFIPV
Cytochrome P450 2D6, sequence (P10635 whole entry): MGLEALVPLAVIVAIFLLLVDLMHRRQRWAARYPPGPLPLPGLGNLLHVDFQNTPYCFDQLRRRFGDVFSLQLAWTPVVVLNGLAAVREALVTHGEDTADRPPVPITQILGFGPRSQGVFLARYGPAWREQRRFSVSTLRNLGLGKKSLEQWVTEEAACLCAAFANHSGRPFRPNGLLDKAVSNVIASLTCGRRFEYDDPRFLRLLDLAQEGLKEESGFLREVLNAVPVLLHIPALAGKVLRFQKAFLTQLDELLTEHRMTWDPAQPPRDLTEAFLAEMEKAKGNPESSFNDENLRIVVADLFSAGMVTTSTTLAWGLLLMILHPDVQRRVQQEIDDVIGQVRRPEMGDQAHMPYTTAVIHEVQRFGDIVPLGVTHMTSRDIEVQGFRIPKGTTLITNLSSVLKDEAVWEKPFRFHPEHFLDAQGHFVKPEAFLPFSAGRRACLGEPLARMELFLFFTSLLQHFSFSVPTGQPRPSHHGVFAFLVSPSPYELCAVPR

## CCN(CC)CCCC(C)Nc1ccnc2cc(Cl)ccc12 (configuration not stated) [CHLOROQUINE]
Plasmodium yoelii [1]
  ED50: 3.3 mg/kg
  ED90: 4.4 mg/kg
Plasmodium yoelii [2]
  Activity: >40 mg/kg
Heme [3]
  Activity: 5.3
Heme [4]
  Activity: 4.4
Heme [5]
  Activity: 3.8
Heme [6]
  Activity: 4
Heme [7]
  Activity: 4.69
Heme [8]
  Activity: 4.7
Heme [9]
  Activity: 6.23
Rhesus monkey
  Activity: Toxic

## CCNCc1cc(Nc2ccnc3cc(Cl)ccc23)ccc1O [DESETHYL AMODIAQUINE]
[10]
  IC50: 9.5 µM
Cytochrome P450 3A4 [11]
  IC50: > 100 µM
Mus musculus
  Activity: 74%
Plasmodium yoelii [12]
  Activity: inactive
Homo sapiens
  Activity: 86%

## CCNCc1ccc(Nc2ccnc3cc(Cl)ccc23)cc1O [DESETHYL ISOQUINE]
[13]
  clearance: 12 mL/min/kg
Cytochrome P450 2D6
  IC50: 3.4 µM
Cytochrome P450 2C19
  IC50: 62 µM
Cytochrome P450 2C8
  IC50: 23 µM
Cytochrome P450 2C9
  IC50: > 100 µM
Cytochrome P450 1A2
  IC50: 8 µM
Cytochrome P450 3A4 [11]
  IC50: ≥ 55 µM
Cytochrome P450 3A4 [14]; read-out: IC50
  IC50: > 100 µM
Plasmodium falciparum [15]
  IC50: 0.0092 µM
Plasmodium falciparum [16]
  IC50: 0.0142 µM
Plasmodium falciparum [17]
  IC50: 0.0176 µM
Plasmodium berghei
  ED50: 5.3 mg/kg
  ED90: 7.3 mg/kg
[18]
  clearance: 49 mL/min/kg
[19]
  bioavailability: 40%

## CC(C)(C)NCc1ccc(Nc2ccnc3cc(Cl)ccc23)cc1O [GSK-369796]
[20]
  bioavailability: 100%
[13]
  clearance: 6.3 mL/min/kg
[21]
  clearance: 26 mL/min/kg
[22]
  half-life: 3 h
[10]
  IC50: 7.5 µM
Cytochrome P450 2D6
  IC50: 3 µM
Cytochrome P450 2C19
  IC50: 24 µM
Cytochrome P450 2C8
  IC50: 23 µM
Cytochrome P450 2C9
  IC50: ≥ 90 µM
Cytochrome P450 1A2
  IC50: 29 µM
Cytochrome P450 3A4 [11]
  IC50: > 100 µM
Cytochrome P450 3A4 [14]
  IC50: Active
Plasmodium falciparum [15]
  IC50: 0.0112 µM
Plasmodium falciparum [16]
  IC50: 0.0126 µM
Plasmodium falciparum [17]
  IC50: 0.0132 µM
[23]
  blood plasma ratio: 1.2
Plasmodium berghei
  ED50: 2.8 mg/kg
  ED90: 4.7 mg/kg
Plasmodium yoelii [1]
  ED50: 3.8 mg/kg
  ED90: 5.4 mg/kg
Plasmodium yoelii [24]
  Activity: 20 mg/kg
Heme [3]
  Activity: 5.23
Mus musculus
  Activity: 93%
[18]
  clearance: 14.5 mL/min/kg
[25]
  clearance: 17 mL/min/kg
[26]
  bioavailability: 89%
[27]
  bioavailability: 68%
[19]
  bioavailability: 100%
[28]
  half-life: 11 h
Homo sapiens
  Activity: 88%
[29]
  blood plasma ratio: 15

## CCCCN(CCCC)CCC(O)c1cc2c(Cl)cc(Cl)cc2c2cc(C(F)(F)F)ccc12 (configuration not stated) [HALOFANTRINE]
Rhesus monkey
  Activity: Toxic

## CCN(CC)Cc1ccc(Nc2ccnc3cc(Cl)ccc23)cc1O [ISOQUINE]
[13]
  clearance: 151 mL/min/kg
[10]
  IC50: 3.9 µM
Cytochrome P450 3A4 [14]
  IC50: Active
Plasmodium falciparum [15]
  IC50: 0.0116 µM
Plasmodium falciparum [16]
  IC50: 0.0126 µM
Plasmodium falciparum [17]
  IC50: 0.0176 µM
Plasmodium berghei
  ED50: 3.7 mg/kg
  ED90: 5.3 mg/kg
Plasmodium yoelii [12]
  Activity: inactive
